Results as given in ChEMBL document CHEMBL2311381, “Synthesis and biological activity of aminophthalazines and aminopyridazines as novel inhibitors of PGE2 production in cells” (Bioorg Med Chem Lett, 2013).
Active and inactive are the calls of the source. The calls are words filed in the database; no cut-off is given here.

Experiments:
[1] = biological target: T1, Prostaglandin G/H synthase 2 (Homo sapiens, UniProt P35354); experiment: (§1) Inhibition of COX-2 (unknown origin) at 5 uM; settings: 5 µM
T1 sequence (P35354 whole entry): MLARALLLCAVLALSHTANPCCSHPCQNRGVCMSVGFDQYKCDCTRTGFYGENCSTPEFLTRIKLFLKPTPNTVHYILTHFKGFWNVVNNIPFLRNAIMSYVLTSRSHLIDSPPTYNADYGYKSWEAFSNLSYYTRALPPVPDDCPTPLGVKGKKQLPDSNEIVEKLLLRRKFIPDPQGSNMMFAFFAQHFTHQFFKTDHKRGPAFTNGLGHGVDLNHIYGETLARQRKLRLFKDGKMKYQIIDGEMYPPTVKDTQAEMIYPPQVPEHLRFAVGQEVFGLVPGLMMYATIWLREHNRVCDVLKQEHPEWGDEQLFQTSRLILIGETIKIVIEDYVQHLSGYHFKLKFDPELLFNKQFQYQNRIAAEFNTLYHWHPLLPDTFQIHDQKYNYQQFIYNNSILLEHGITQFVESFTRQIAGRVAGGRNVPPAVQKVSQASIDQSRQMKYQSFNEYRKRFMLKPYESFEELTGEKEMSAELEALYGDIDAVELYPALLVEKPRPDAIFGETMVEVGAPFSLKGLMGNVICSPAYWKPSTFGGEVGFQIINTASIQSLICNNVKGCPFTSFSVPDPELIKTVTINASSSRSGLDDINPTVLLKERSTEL
How it was run: (§2)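 Cell-free COX-2 activity measured with a fluorescent COX inhibitor screening kit, run per the kit instructions. Compounds were tested at 5 µM. Results are given as % inhibition ± SD (n = 3). Celecoxib served as the positive control. Dose-response curves were not run.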

[2] = (§3) Inhibition of IL-1beta-induced PGE2 production in human HCA-7 cells at 1 uM after 72 hrs by EIA; format: functional; settings: HCA-7, 72 h
How it was run: (§4)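 HCA-7 colon cancer cells were grown overnight in DMEM/10% FBS, then serum-starved for 18 h. They were stimulated with 10 ng/ml IL-1β together with compound (DMSO solution) in serum-free medium for 72 h. PGE2 in the supernatant was measured by EIA. Single-concentration screening was at 1 µM, giving % reduction ± SD (n = 3). EC50 values came from increasing concentrations. Celecoxib served as the positive control.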

[3] = Inhibition of IL-1beta-induced PGE2 production in human HCA-7 cells after 72 hrs by EIA; format: functional, cell-based; settings: HCA-7, 72 h; how it was run: as §4
HCA-7 = experiment: as §3; format: functional; how it was run: as §4
[4] = biological target: HCA-7 cells (Homo sapiens); experiment: Inhibition of PGE2 production in human HCA-7 cells
[5] = biological target: T2, COX-2 (Prostaglandin G/H synthase 2) (Homo sapiens, UniProt P35354); experiment: as §1; how it was run: as §2
T2 sequence (P35354 whole entry): T1 sequence (P35354 whole entry)

Row | inhibition (INH) [1] | EC50 [3] | EC50 [4] | inhibition at 5 µM [5] | Compound | inhibition at 1 µM [2] | inhibition (HCA-7)
1 | Not Active | – | – | – | c1ccc(Oc2ccc(Nc3nnc(-c4ccccc4)c4ccccc34)cc2)cc1 | 71.2% | –
2 | Not Active | 380 nM | – | – | Cc1ccc(Nc2nnc(-c3ccccc3Cl)c3ccccc23)cc1 | 97.2% | –
3 | – | – | – | – | NS(=O)(=O)c1ccc(Nc2nnc(-c3ccccc3)c3ccccc23)cc1 | – | inactive
4 | Not Active | 700 nM | – | – | Cc1ccc(Nc2nnc(-c3ccc(OC(C)C)cc3)c3ccccc23)cc1 | 76.7% | –
5 | – | – | – | – | Cc1ccc(Nc2ccc(-c3ccccc3)nn2)cc1 | 62.5% | –
6 | Not Active | 50 nM | – | – | COc1ccc(-c2nnc(N(C)c3ccc(C)cc3)c3ccccc23)cc1 | 87% | –
7 | Not Active | 590 nM | – | – | COc1ccccc1-c1nnc(Nc2ccc(C)cc2)c2ccccc12 | 77.2% | –
8 | Not Active | 570 nM | – | – | CCOc1ccc(-c2nnc(Nc3ccc(C)cc3)c3ccccc23)cc1 | 75.3% | –
9 | Not Active | 640 nM | – | – | COc1ccc(-c2nnc(Nc3cccc(C)c3)c3ccccc23)cc1 | 87.5% | –
10 | – | 330 nM | 330 nM | – | Clc1ccc(-c2csc(Nc3ccc(Oc4ccccc4)cc3)n2)cc1 | – | –
11 | – | – | – | – | COc1ccc(-c2nnc(Nc3ccc(OCC(N)=O)cc3)c3ccccc23)cc1 | – | inactive
12 | Not Active | 860 nM | – | – | Cc1ccc(Nc2nnc(-c3cccc(Cl)c3)c3ccccc23)cc1 | 75.2% | –
13 | – | 420 nM | – | 14.2% | Cc1ccc(Nc2nnc(-c3ccc(N(C)C)cc3)c3ccccc23)cc1 | 94.4% | –
14 | – | – | – | – | COc1cccc(-c2nnc(Nc3ccc(C)cc3)c3ccccc23)c1 | 62% | –
15 | – | 220 nM | – | 21.4% | COc1ccc(N(C)c2nnc(-c3ccccc3)c3ccccc23)cc1 | 92.4% | –
16 | – | – | – | – | COc1ccc(-c2ccc(Nc3ccc(C)cc3)nn2)cc1 | 49% | –
17 | – | – | – | – | Cc1ccc(Nc2nnc(-c3ccc4c(c3)OCO4)c3ccccc23)cc1 | 59% | –
18 | – | – | – | – | Cc1ccc(Nc2nnc(-c3cncnc3)c3ccccc23)cc1 | 15.1% | –
19 | – | 31 nM | – | 23% | Cc1ccc(Nc2nnc(-c3ccccc3)c3ccccc23)cc1 | 98.9% | –
20 | – | – | – | – | COc1ccc(Nc2nnc(-c3ccc(C(=O)NCCO)cc3)c3ccccc23)cc1 | 39.2% | –
21 | Not Active | 930 nM | – | – | CCc1ccc(Nc2nnc(-c3ccc(OC)cc3)c3ccccc23)cc1 | 85% | –
22 | – | 500 nM | – | 10.1% | Clc1cccc(Nc2nnc(-c3ccccc3)c3ccccc23)c1 | 79.4% | –
23 | Not Active | 90 nM | – | – | COc1ccc(-c2nnc(Nc3ccc(Oc4ccccc4)cc3)c3ccccc23)cc1 | 92.6% | –
24 | – | 20 nM | – | 3% | COc1ccc(-c2nnc(Nc3ccccc3)c3ccccc23)cc1 | 97.3% | –
25 | – | – | – | – | CCOC(=O)c1ccc(Nc2nnc(-c3ccccc3)c3ccccc23)cc1 | 18.4% | –
26 | Not Active | 540 nM | – | – | Cc1ccc(Nc2nnc(-c3cccc(-c4ccccc4)c3)c3ccccc23)cc1 | 84.2% | –
27 | – | – | – | – | Oc1ccc(Nc2nnc(-c3ccccc3)c3ccccc23)cc1 | 26.7% | –
28 | Not Active | 32 nM | – | – | COc1ccc(-c2nnc(Nc3ccc(C)cc3)c3ccccc23)cc1 | 98.3% | –
29 | Not Active | 760 nM | – | – | Cc1cccc(Nc2nnc(-c3ccccc3)c3ccccc23)c1 | 74.1% | –
